Results taken from ChEMBL document CHEMBL1138564, “Microwave-induced synthesis and anti-microbial activities of 7,10,11,12-tetrahydrobenzo[c]acridin-8(9H)-one derivatives” (2009).
In brackets after ≈: the same amount, converted by molar mass. Activity calls are given as the source filed them. No cut-off for these calls is given here.

How the values were obtained:
Bacillus subtilis [1] = experiment: Antimicrobial activity against Bacillus subtilis NCIM 2063 after 24 hrs by serial dilution method; assay type: functional; settings: NCIM 2063, 24 h
How it was run: (§1)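 Broth dilution MIC in nutrient broth, run only for organisms found sensitive in disc diffusion. Compounds are two-fold serially diluted in 1 ml sterile broth per tube, spanning 3.9 to 1000. Inoculated tubes are incubated at 37 °C for 24 h.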

Aspergillus niger [2] = experiment: Antimicrobial activity against Aspergillus niger NCIM 1196 at 1000 ug/disk after 72 hrs by disk diffusion method
Aspergillus fumigatus [3] = experiment: Antimicrobial activity against Aspergillus fumigatus NCIM 902 at 1000 ug/disk after 72 hrs by disk diffusion method; assay type: functional; settings: for zone of inhibition at 1000 µg/disc: NCIM 902, 72 h, read-out: DIZ
How it was run: (§2)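 Disc diffusion on Sabouraud's dextrose agar. 100 µl of fungal suspension at 10⁶ CFU/ml is spread on the plate. Discs carry test compounds at two loadings in DMSO; DMSO alone is the negative control. Clotrimazole disc is the positive reference. Plates are incubated at 27 °C for 72 h, and the zone of inhibition diameter is measured.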

Aspergillus niger [4] = experiment: Antimicrobial activity against Aspergillus niger NCIM 1196 at 500 ug/disk after 72 hrs by disk diffusion method
Rhodotorula mucilaginosa = experiment: Antimicrobial activity against Rhodotorula rubra NCIM 3174 after 72 hrs by serial dilution method; assay type: functional; settings: NCIM 3174, 72 h
How it was run: (§3)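 MIC by broth dilution in Sabouraud's dextrose broth, run only on fungi found sensitive in the disc assay. Twofold serial dilutions were made in 1 ml broth per tube, covering 3.9 to 1000. Inoculated tubes were incubated at 27 °C for 72 h.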

Klebsiella aerogenes [5] = experiment: Antimicrobial activity against Klebsiella aerogenes NCIM 2239 after 24 hrs by serial dilution method; assay type: functional; settings: NCIM 2239, 24 h; how it was run: as §1
Bacillus cereus [6] = experiment: Antimicrobial activity against Bacillus cereus NCIM 2155 after 24 hrs by serial dilution method; assay type: functional; settings: NCIM 2155, 24 h; how it was run: as §1
Klebsiella aerogenes [7] = experiment: Antimicrobial activity against Klebsiella aerogenes NCIM 2239 at 1000 ug/disk after 24 hrs by disk diffusion method; assay type: functional; settings: for zone of inhibition at 1000 µg/disc: NCIM 2239, 24 h, read-out: DIZ
How it was run: (§4)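 Disc diffusion on Mueller–Hinton agar. 100 µl of bacterial suspension at 10⁸ CFU/ml is spread on the plate. Discs carry test compounds at two loadings, dissolved in DMSO; DMSO alone serves as negative control. Ofloxacin disc is the positive reference. Plates are incubated at 37 °C for 24 h, and the inhibition zone diameter is measured.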

Bacillus cereus [8] = experiment: Antimicrobial activity against Bacillus cereus NCIM 2155 at 500 ug/disk after 24 hrs by disk diffusion method; assay type: functional; settings: NCIM 2155, 24 h, read-out: DIZ; how it was run: as §4
Salmonella typhimurium = experiment: Antimicrobial activity against Salmonella Typhimurium NCIM 2501 after 24 hrs by serial dilution method; assay type: functional, Salmonella enterica subsp. enterica serovar Typhimurium; settings: Salmonella enterica, NCIM 2501, 24 h
Bacillus subtilis [9] = experiment: Antimicrobial activity against Bacillus subtilis NCIM 2063 at 1000 ug/disk after 24 hrs by disk diffusion method; assay type: functional; settings: NCIM 2063, 24 h, read-out: DIZ; how it was run: as §4
Trichoderma viride = experiment: Antimicrobial activity against Trichoderma viride NCIM 1195 after 72 hrs by serial dilution method; assay type: functional; settings: NCIM 1195, 72 h; how it was run: as §3
Aspergillus parasiticus = experiment: Antimicrobial activity against Aspergillus parasiticus NCIM 904 at 1000 ug/disk after 72 hrs by disk diffusion method; assay type: functional; settings: NCIM 904, 72 h, read-out: DIZ; how it was run: as §2
Aspergillus fumigatus [10] = experiment: Antimicrobial activity against Aspergillus fumigatus NCIM 902 after 72 hrs by serial dilution method; assay type: functional; settings: NCIM 902, 72 h
How it was run: (§5)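 MIC by broth dilution in Sabouraud's dextrose broth, only for fungi sensitive in disc diffusion. Two-fold serial dilutions of compounds are made in 1 ml broth per tube, range 3.9 to 1000. Inoculated tubes are incubated at 27 °C for 72 h.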

Pseudomonas aeruginosa = experiment: Antimicrobial activity against Pseudomonas aeruginosa NCIM 2200 after 24 hrs by serial dilution method; assay type: functional; settings: NCIM 2200, 24 h; how it was run: as §1
Proteus vulgaris = experiment: Antimicrobial activity against Proteus vulgaris NCIM 2027 after 24 hrs by serial dilution method; assay type: functional; settings: NCIM 2027, 24 h; how it was run: as §1
Staphylococcus = experiment: Antimicrobial activity against Staphylococcus albus NCIM 2178 after 24 hrs by serial dilution method; assay type: functional; settings: NCIM 2178, 24 h
[11] = test system: Rhodococcus corynebacterioides; experiment: Antimicrobial activity against Corynebacterium rubrum NCIM 2252 after 24 hrs by serial dilution method; assay type: functional; settings: Rhodococcoides corynebacterioides, NCIM 2252, 24 h; how it was run: as §1
Aspergillus niger [12] = experiment: Antimicrobial activity against Aspergillus niger NCIM 902 after 72 hrs by serial dilution method; assay type: functional; settings: NCIM 1196, 72 h, in the assay text read “NCIM 1196” for “NCIM 902”; how it was run: as §5
Aspergillus niger [13] = experiment: Antimicrobial activity against Aspergillus niger NCIM 902 at 1000 ug/disk after 72 hrs by disk diffusion method; assay type: functional; settings: NCIM 1196, 72 h, in the assay text read “NCIM 1196” for “NCIM 902”, read-out: DIZ; how it was run: as §2
Lipomyces lipofer = experiment: Antimicrobial activity against Lipomyces lipofer NCIM 3252 after 72 hrs by serial dilution method; assay type: functional; settings: NCIM 3252, 72 h; how it was run: as §5
Aspergillus niger [14] = experiment: Antimicrobial activity against Aspergillus niger NCIM 902 at 500 ug/disk after 72 hrs by disk diffusion method; assay type: functional; settings: NCIM 1196, 72 h, in the assay text read “NCIM 1196” for “NCIM 902”, read-out: DIZ; how it was run: as §2
Penicillium chrysogenum = experiment: Antimicrobial activity against Penicillium chrysogenum NCIM 707 after 72 hrs by serial dilution method; assay type: functional; settings: NCIM 707, 72 h; how it was run: as §5

CC1(C)CC(=O)C2=C(C1)Nc1c(ccc3ccccc13)C2c1ccccc1O (stereo not drawn)
MIC (Bacillus subtilis [1]): 62.5 mg/L (≈ 169 µM) | diameter of the inhibition zone (DIZ) (Aspergillus niger [2]): inactive | diameter of the inhibition zone (DIZ) (Aspergillus fumigatus [3]): inactive | diameter of the inhibition zone (DIZ) (Aspergillus niger [4]): inactive | MIC (Rhodotorula mucilaginosa): 7.8 mg/L (≈ 21.1 µM) | MIC (Klebsiella aerogenes [5]): 62.5 mg/L (≈ 169 µM) | MIC (Bacillus cereus [6]): 62.5 mg/L (≈ 169 µM) | zone of inhibition at 1000 µg/disc (Klebsiella aerogenes [7]): 10 mm | zone of inhibition at 500 µg/disc (Bacillus cereus [8]): 7 mm | MIC (Salmonella typhimurium): 31.2 mg/L (≈ 84.4 µM) | zone of inhibition at 1000 µg/disc (Bacillus subtilis [9]): 9 mm | MIC (Trichoderma viride): 31.2 mg/L (≈ 84.4 µM) | zone of inhibition at 1000 µg/disc (Aspergillus parasiticus): 16 mm

CC1(C)CC(=O)C2=C(C1)Nc1c(ccc3ccccc13)C2c1ccc(Cl)cc1 (stereo not drawn)
MIC (Aspergillus fumigatus [10]): 125 mg/L (≈ 322 µM) | MIC (Bacillus subtilis [1]): 31.2 mg/L (≈ 80.4 µM) | diameter of the inhibition zone (DIZ) (Aspergillus niger [2]): inactive | zone of inhibition at 1000 µg/disc (Aspergillus fumigatus [3]): 8 mm | diameter of the inhibition zone (DIZ) (Aspergillus niger [4]): inactive | MIC (Rhodotorula mucilaginosa): 15.6 mg/L (≈ 40.2 µM) | MIC (Pseudomonas aeruginosa): 62.5 mg/L (≈ 161 µM) | MIC (Klebsiella aerogenes [5]): 62.5 mg/L (≈ 161 µM) | MIC (Bacillus cereus [6]): 15.6 mg/L (≈ 40.2 µM) | zone of inhibition at 1000 µg/disc (Klebsiella aerogenes [7]): 11 mm | MIC (Proteus vulgaris): 62.5 mg/L (≈ 161 µM) | zone of inhibition at 500 µg/disc (Bacillus cereus [8]): 10 mm | MIC (Salmonella typhimurium): 31.2 mg/L (≈ 80.4 µM) | zone of inhibition at 1000 µg/disc (Bacillus subtilis [9]): 10 mm | MIC (Staphylococcus): 125 mg/L (≈ 322 µM) | MIC (Trichoderma viride): 62.5 mg/L (≈ 161 µM) | MIC [11]: 62.5 mg/L (≈ 161 µM) | zone of inhibition at 1000 µg/disc (Aspergillus parasiticus): 17 mm

CC1(C)CC(=O)C2=C(C1)Nc1c(ccc3ccccc13)C2c1ccc(O)cc1 (stereo not drawn)
MIC (Bacillus subtilis [1]): 62.5 mg/L (≈ 169 µM) | diameter of the inhibition zone (DIZ) (Aspergillus fumigatus [3]): inactive | MIC (Rhodotorula mucilaginosa): 3.9 mg/L (≈ 10.6 µM) | MIC (Pseudomonas aeruginosa): 62.5 mg/L (≈ 169 µM) | MIC (Klebsiella aerogenes [5]): 31.2 mg/L (≈ 84.4 µM) | MIC (Bacillus cereus [6]): 31.2 mg/L (≈ 84.4 µM) | zone of inhibition at 1000 µg/disc (Klebsiella aerogenes [7]): 12 mm | MIC (Aspergillus niger [12]): 62.5 mg/L (≈ 169 µM) | zone of inhibition at 1000 µg/disc (Aspergillus niger [13]): 10 mm | MIC (Lipomyces lipofer): 62.5 mg/L (≈ 169 µM) | zone of inhibition at 500 µg/disc (Aspergillus niger [14]): 8 mm | MIC (Proteus vulgaris): 125 mg/L (≈ 338 µM) | MIC (Penicillium chrysogenum): 125 mg/L (≈ 338 µM) | zone of inhibition at 500 µg/disc (Bacillus cereus [8]): 9 mm | MIC (Salmonella typhimurium): 31.2 mg/L (≈ 84.4 µM) | zone of inhibition at 1000 µg/disc (Bacillus subtilis [9]): 10 mm | MIC (Staphylococcus): 125 mg/L (≈ 338 µM) | MIC (Trichoderma viride): 31.2 mg/L (≈ 84.4 µM) | MIC [11]: 62.5 mg/L (≈ 169 µM) | zone of inhibition at 1000 µg/disc (Aspergillus parasiticus): 14 mm

O=C1CCCC2=C1C(c1ccccc1O)c1ccc3ccccc3c1N2 (stereo not drawn)
MIC (Aspergillus fumigatus [10]): 62.5 mg/L (≈ 183 µM) | MIC (Bacillus subtilis [1]): 62.5 mg/L (≈ 183 µM) | zone of inhibition at 1000 µg/disc (Aspergillus fumigatus [3]): 12 mm | diameter of the inhibition zone (DIZ) (Aspergillus niger [4]): inactive | MIC (Rhodotorula mucilaginosa): 15.6 mg/L (≈ 45.7 µM) | MIC (Bacillus cereus [6]): 125 mg/L (≈ 366 µM) | diameter of the inhibition zone (DIZ) (Klebsiella aerogenes [7]): inactive | MIC (Aspergillus niger [12]): 125 mg/L (≈ 366 µM) | zone of inhibition at 1000 µg/disc (Aspergillus niger [13]): 9 mm | MIC (Penicillium chrysogenum): 125 mg/L (≈ 366 µM) | zone of inhibition at 500 µg/disc (Bacillus cereus [8]): 7 mm | zone of inhibition at 1000 µg/disc (Bacillus subtilis [9]): 10 mm | MIC (Trichoderma viride): 62.5 mg/L (≈ 183 µM) | zone of inhibition at 1000 µg/disc (Aspergillus parasiticus): 10 mm

CC1(C)CC(=O)C2=C(C1)Nc1c(ccc3ccccc13)C2c1ccccc1 (stereo not drawn)
MIC (Aspergillus fumigatus [10]): 62.5 mg/L (≈ 177 µM) | MIC (Bacillus subtilis [1]): 31.2 mg/L (≈ 88.3 µM) | diameter of the inhibition zone (DIZ) (Aspergillus niger [2]): inactive | zone of inhibition at 1000 µg/disc (Aspergillus fumigatus [3]): 10 mm | diameter of the inhibition zone (DIZ) (Aspergillus niger [4]): inactive | MIC (Rhodotorula mucilaginosa): 31.2 mg/L (≈ 88.3 µM) | MIC (Bacillus cereus [6]): 31.2 mg/L (≈ 88.3 µM) | diameter of the inhibition zone (DIZ) (Klebsiella aerogenes [7]): inactive | zone of inhibition at 500 µg/disc (Bacillus cereus [8]): 9 mm | MIC (Salmonella typhimurium): 62.5 mg/L (≈ 177 µM) | zone of inhibition at 1000 µg/disc (Bacillus subtilis [9]): 11 mm | MIC (Trichoderma viride): 31.2 mg/L (≈ 88.3 µM) | zone of inhibition at 1000 µg/disc (Aspergillus parasiticus): 10 mm

CC1(C)CC(=O)C2=C(C1)Nc1c(ccc3ccccc13)C2c1ccccc1Cl (stereo not drawn)
MIC (Aspergillus fumigatus [10]): 125 mg/L (≈ 322 µM) | MIC (Bacillus subtilis [1]): 62.5 mg/L (≈ 161 µM) | diameter of the inhibition zone (DIZ) (Aspergillus niger [2]): inactive | zone of inhibition at 1000 µg/disc (Aspergillus fumigatus [3]): 8 mm | diameter of the inhibition zone (DIZ) (Aspergillus niger [4]): inactive | MIC (Rhodotorula mucilaginosa): 15.6 mg/L (≈ 40.2 µM) | MIC (Klebsiella aerogenes [5]): 125 mg/L (≈ 322 µM) | MIC (Bacillus cereus [6]): 31.2 mg/L (≈ 80.4 µM) | zone of inhibition at 1000 µg/disc (Klebsiella aerogenes [7]): 9 mm | MIC (Lipomyces lipofer): 125 mg/L (≈ 322 µM) | zone of inhibition at 500 µg/disc (Bacillus cereus [8]): 8 mm | MIC (Salmonella typhimurium): 31.2 mg/L (≈ 80.4 µM) | zone of inhibition at 1000 µg/disc (Bacillus subtilis [9]): 8 mm | MIC (Trichoderma viride): 125 mg/L (≈ 322 µM) | zone of inhibition at 1000 µg/disc (Aspergillus parasiticus): 10 mm
